These results are taken from ChEMBL document CHEMBL3098105, “7,7'-Diazaindirubin--a small molecule inhibitor of casein kinase 2 in vitro and in cells” (Bioorg Med Chem, 2014).

The nature of experiment [1]: Antiproliferative activity against human EKVX cells after 3 days by sulforhodamine B assay. The format is functional. Conditions: 72 h. The gist of the method: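 Tested in the NCI 60 cell line panel. GI50 is the concentration giving 50% inhibition of cell growth, and values are the mean of two series of tests.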
Background: The SRB assay estimates cell density from bound dye.

For experiment [2], the target named is Ribosomal protein S6 kinase beta-1 (Homo sapiens) (UniProt P23443). Put plainly: Inhibition of human p70S6K assessed as residual activity at 1 uM relative to control.
Sequence of Ribosomal protein S6 kinase beta-1 (Homo sapiens) (P23443 whole entry, looked up): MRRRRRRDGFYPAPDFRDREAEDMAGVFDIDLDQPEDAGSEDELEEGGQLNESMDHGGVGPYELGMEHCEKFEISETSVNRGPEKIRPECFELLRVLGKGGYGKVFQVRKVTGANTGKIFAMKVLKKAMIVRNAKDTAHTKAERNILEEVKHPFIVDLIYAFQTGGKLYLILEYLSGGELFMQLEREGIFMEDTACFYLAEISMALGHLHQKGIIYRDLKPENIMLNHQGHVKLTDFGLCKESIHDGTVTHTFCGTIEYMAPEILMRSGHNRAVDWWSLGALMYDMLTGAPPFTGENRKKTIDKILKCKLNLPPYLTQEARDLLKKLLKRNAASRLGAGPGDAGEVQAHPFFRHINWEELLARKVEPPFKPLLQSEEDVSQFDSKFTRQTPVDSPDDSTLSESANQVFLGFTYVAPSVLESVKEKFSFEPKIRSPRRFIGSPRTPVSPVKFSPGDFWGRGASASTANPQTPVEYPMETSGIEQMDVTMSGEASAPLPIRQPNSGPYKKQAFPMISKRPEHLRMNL
In experiment [3] the target is Serine/threonine-protein kinase pim-3 (Homo sapiens) (UniProt Q86V86). Put plainly: Inhibition of human Pim-3 assessed as residual activity at 1 uM relative to control.

In turn, `O=C1Nc2ncccc2/C1=C1/Nc2ncccc2C1=O` had a GI50 in experiment [1] of 1270 nM. Besides, the Activity in experiment [2] turned out to be 133%; in experiment [3], 74%.

In general, GI50 refers to the concentration that inhibits growth by half. Low values mean greater sensitivity of the cells, high ones lower sensitivity of the cells.
